Series [1] has as its system Salmonella typhimurium TA100. Put plainly: The Mutagenicity in Salmonella typhimurium TA100 relative to Ronidazole.
The next series has as its system Tritrichomonas suis. In words: In vitro anti-trichomonal activity against Trichomonas foetus-Ortho strain-2. The conditions noted are these: read-out: ED50 (the source's name). The format is functional. The method in brief: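 Trichomonas foetus Ortho strain 2 was grown in Diamond's medium with gentamycin (24 μg/mL) and 10% calf serum. 2×10^6 trichomonads were added to 1.8 mL medium. Compound was given in water or Me₂SO (final ≤1%, with solvent controls) over a range bracketing the EC₅₀. Motile survivors were counted after 24 h at 37 °C. The value is the mean of two or three determinations.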

Series [2] in a line: Safety index. The conditions noted are these: read-out: Safety index. The format is toxicity. The method in brief:
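Index derived as [(ED₅₀ of reference × mutagenicity of reference)]/(ED₅₀ × mutagenicity), using the antitrichomonal ED₅₀ and the TA100 mutagenicity (relative to reference) measured here.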

In series [3] the test system is Salmonella typhimurium TA100. In words: The Mutagenicity was determined in Salmonella typhimurium TA100 relative to compound 20; ND means not detectable.

≈ marks a conversion by molar mass, not a printed value.

`Cn1c([N+](=O)[O-])cnc1CCO`: in series [1], the Mutagenicity was 19%.
Consider `CC(=O)Oc1cc(C(=O)OCCn2c([N+](=O)[O-])cnc2-c2ccc(F)cc2)cc(OC(C)=O)c1OC(C)=O`, for which, in the series with Tritrichomonas suis, the EC50 is 3.9 µg/mL (≈ 7.37 µM). For the same compound, the selectivity ratio in series [2] came out at 0.6. Moreover, in series [1], the Mutagenicity came out at 17%.
The corresponding values for `CC(=O)Oc1cc(C(=O)OCCn2c([N+](=O)[O-])cnc2C)cc(OC(C)=O)c1OC(C)=O` are 6.6 µg/mL (≈ 14.7 µM), 26 and 0.23%.
On to `Cn1c([N+](=O)[O-])cnc1-c1ccc(F)cc1`, for which the EC50 in the series on Tritrichomonas suis is 0.25 µg/mL (≈ 1.13 µM). Moreover, in series [2], the selectivity ratio stood at 0.53. This compound also displayed a Mutagenicity in series [1] of 300%.
Turning to `Cc1ncc([N+](=O)[O-])n1C` [DIMETRIDAZOLE], the EC50 in the series with Tritrichomonas suis was found to be 0.3 µg/mL (≈ 2.13 µM). Moreover, the selectivity ratio in series [2] was found to be 8.9. In series [1], the Mutagenicity was found to be 15%.
Consider `Cc1nc(Br)c([N+](=O)[O-])n1C`, for which, in the series with Tritrichomonas suis, the EC50 came to 0.75 µg/mL (≈ 3.41 µM). The selectivity ratio in series [2] stood at 0.65. This compound also yielded a Mutagenicity in series [1] of 8%.
The corresponding values for `Cn1c([N+](=O)[O-])cnc1CO` are 1.6 µg/mL (≈ 10.2 µM), 1.6 and 16%.
Taken in the same sequence, the figures for `Cc1nc(C)n(CCO)c1[N+](=O)[O-]` were 21.5 µg/mL (≈ 116 µM), 6.2 and 0.3%.
With `Cn1c([N+](=O)[O-])cnc1COC(N)=O` [RONIDAZOLE], the EC50 in the series with Tritrichomonas suis came out at 0.4 µg/mL (≈ 2 µM). Besides, the selectivity ratio in series [2] was 1. In addition, in series [1], the Mutagenicity is reported as 100%.
The corresponding values for `Cn1cnc(F)c1[N+](=O)[O-]` are 3.6 µg/mL (≈ 24.8 µM), 0.7 and 16%.
The corresponding values for `CC(=O)OCCc1nc(C)n(C)c1[N+](=O)[O-]` are 2.8 µg/mL (≈ 12.3 µM), 14 and 1%.
Regarding `Cc1nc(COC(N)=O)n(C)c1[N+](=O)[O-]`, the EC50 with Tritrichomonas suis was determined as 1 µg/mL (≈ 4.67 µM). Besides, in series [2], the selectivity ratio worked out at 20. In series [1], this compound yielded a Mutagenicity of 2%.
Consider `Cn1c(CO)nc(CCO)c1[N+](=O)[O-]`, for which, in the series with Tritrichomonas suis, the EC50 was determined as 20 µg/mL (≈ 99.4 µM). The selectivity ratio in series [2] amounted to 2. In series [1], the Mutagenicity was found to be 1%.
With `Cc1ncc([N+](=O)[O-])n1CCO` [METRONIDAZOLE], the EC50 with Tritrichomonas suis worked out at 0.4 µg/mL (≈ 2.34 µM).
Consider `Cn1c(-c2ccc(F)cc2)nc(CCO)c1[N+](=O)[O-]`, for which the EC50 in the series with Tritrichomonas suis is 7.7 µg/mL (≈ 29 µM). In addition, in series [2], the selectivity ratio stood at 0.65. This compound displayed a Mutagenicity in series [1] of 8%.
As to `Cc1nc(C)n(C)c1[N+](=O)[O-]`, the EC50 with Tritrichomonas suis was determined as 32 µg/mL (≈ 206 µM). Further, in series [2], the selectivity ratio was 3.1. The Mutagenicity in series [1] is listed as 0.4%.
For the compound `Cc1nc(F)c([N+](=O)[O-])n1C`, in the series on Tritrichomonas suis, the EC50 was 14.5 µg/mL (≈ 91.1 µM). Besides, the Mutagenicity entry in series [3] is “Not detectable”.
Turning to `Cc1nc(CCOC(=O)C(C)(C)C)c([N+](=O)[O-])n1C`, in the series on Tritrichomonas suis, the EC50 amounted to 11 µg/mL (≈ 40.8 µM). Besides, the selectivity ratio in series [2] is 1.4. In series [1], this compound yielded a Mutagenicity of 2.6%.
The corresponding values for `COc1cc(C(=O)OCCn2c([N+](=O)[O-])cnc2C)cc(OC)c1OC` are 1.35 µg/mL (≈ 3.7 µM), 2.5 and 12%.
With `Cc1nc(-c2ccc(F)cc2)n(C)c1[N+](=O)[O-]`, in the series on Tritrichomonas suis, the EC50 worked out at 10 µg/mL (≈ 42.5 µM). For the same compound, in series [2], the selectivity ratio amounted to 0.27. In series [1], this compound returned a Mutagenicity of 15%.
In series [1], `Cc1nc(CCO)n(C)c1[N+](=O)[O-]` yielded a Mutagenicity of 0.8%.
Turning to `CC(=O)Oc1cc(C(=O)OCc2ncc([N+](=O)[O-])n2C)cc(OC(C)=O)c1OC(C)=O`, in the series on Tritrichomonas suis, the EC50 worked out at 2.35 µg/mL (≈ 5.4 µM). For the same compound, in series [2], the selectivity ratio amounted to 0.6. Moreover, in series [1], the Mutagenicity came out at 26%.
Taken in the same sequence, the figures for `Cc1nc(CCO)c([N+](=O)[O-])n1C` were 2 µg/mL (≈ 10.8 µM), 71 and 0.28%.

Values taken from ChEMBL document CHEMBL1123661, “Structural alterations that differentially affect the mutagenic and antitrichomonal activities of 5-nitroimidazoles” (J Med Chem, 1987).
